# Compounds with a hit are over-represented: about 3.5% of the library has one in this group of screens.
# MrgX1 ag: agonists of human MrgX1 receptor. Q96LB2. MrgX1-HEK293 cells, Fluo-4 calcium fluorescence, agonist mode; active compounds read high. B-score at 10 µM. 310,000 compounds, 0.44% hits. AID 588627;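 active = calcium response B-score plate-corrected fluorescence ratio at least 3 library SD, with starting fluorescence B-score inside 5 SD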
# Target sequence (Q96LB2 whole entry, looked up): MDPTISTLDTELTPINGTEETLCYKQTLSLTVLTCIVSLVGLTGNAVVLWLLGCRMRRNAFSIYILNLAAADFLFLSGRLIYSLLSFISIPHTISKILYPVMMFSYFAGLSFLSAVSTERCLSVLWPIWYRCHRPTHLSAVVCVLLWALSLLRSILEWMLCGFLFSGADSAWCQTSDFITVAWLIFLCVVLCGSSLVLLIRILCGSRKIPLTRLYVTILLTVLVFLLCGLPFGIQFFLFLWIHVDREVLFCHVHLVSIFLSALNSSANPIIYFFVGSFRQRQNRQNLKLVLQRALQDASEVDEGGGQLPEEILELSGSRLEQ
#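 Test system: HEK293 cells stably expressing human MrgX1 receptor; amount: 15,000 cells per well; doses: compound delivered in addition one of three; times: overnight plating before 1 h dye loading; detection: Fluo-4 NW calcium-flux fluorescence, kinetic read; read-out basis: B-scored fluorescence response ratio; controls: positive and negative controls per plate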
# RGS4 inh: human RGS4 inhibition; B-score at 10 µM; 310,000 compounds, 0.45% hits; HEK293 M3R/RGS4 inducible, Fluo-4 calcium flux; active compounds read high; triggered by carbachol at its EC20; AID 463165;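 active = B-score, a plate-corrected calcium signal, over three deviations above library mean, with baseline fluorescence within five deviations of library mean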;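 also: RGS4 expression induced by doxycycline in cells with stable M3 receptor; B-score is computed from the integrated fluorescence ratio over baseline after carbachol; higher B-score means a larger calcium signal and so more RGS4 inhibition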
# Target sequence (P49798 whole entry, looked up): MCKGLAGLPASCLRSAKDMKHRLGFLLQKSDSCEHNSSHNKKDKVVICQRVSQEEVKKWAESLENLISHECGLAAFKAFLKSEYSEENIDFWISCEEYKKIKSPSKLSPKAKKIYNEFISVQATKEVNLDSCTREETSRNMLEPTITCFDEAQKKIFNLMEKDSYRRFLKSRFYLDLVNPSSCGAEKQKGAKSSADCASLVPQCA
# MrgX1 allo act: human MrgX1 positive allosteric modulation, primary screen | B-score at 10 µM | 310,000 compounds, 0.63% hits | AID 588675 | Q96LB2 | MrgX1-HEK293, Fluo-4 calcium flux, FDSS; active compounds read high;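 active = plate-corrected calcium response at least 3 library SD above typical, normal starting fluorescence, not activating the receptor alone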;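 also: compound read alongside a low EC10 to EC30 dose of BAM8-22 agonist; peak minus trough fluorescence over baseline measured at the second addition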
# RGS4 act: potentiators or activators of RGS4. HEK293 M3R/inducible RGS4, carbachol calcium flux Fluo4; active compounds read low. B-score at 10 µM. 310,000 compounds, 0.92% hits;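 active = B-score of the integrated calcium signal more than 4 SD below the library mean, with starting fluorescence not abnormally high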;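 also: negative B-score means reduced calcium response which marks RGS4 activation or potentiation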
#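 test system = M3R-expressing HEK293 line, RGS4 induced by doxycycline | probe or stimulus = carbachol at ECmax as muscarinic agonist stimulus | timing = dye loading 30 min 37 °C, buffer rest 30 min RT | signal = calcium dye Fluo4 fluorescence | evaluation = B score from integrated fluorescence ratio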
# MrgX1 antagonist: antagonists of human MrgX1 receptor; MRGX1-HEK293 calcium flux, Fluo-4, BAM8-22 antagonism; active compounds read low; B-score at 10 µM; 310,000 compounds, 1.3% hits;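 active = calcium-response B-score plate-corrected more than 3 library SD below zero, starting fluorescence within 5 deviations, no agonist response on first addition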;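 also: peak minus trough fluorescence over baseline after final BAM8-22 challenge near maximal dose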
# * hit, by the source's call; i = inactive; · = not tested or not shown.
SMILES,MrgX1 ag,RGS4 inh,MrgX1 allo act,RGS4 act,MrgX1 antagonist
CSc1cccc(NC(=O)CCCNC(=O)c2ccc(Cl)cc2)c1,i,i,i,i,i
Cc1ccc(NC(=O)C(=O)NCC2CCCN2S(=O)(=O)c2cccs2)cc1 (centres undefined),i,i,i,i,i
C=CCOc1ccc(CNCCc2ccc(S(N)(=O)=O)cc2)cc1,i,i,i,-7.4*,i
CC(=O)Oc1cccc(/C=c2\sc3nc(-c4ccco4)nn3c2=O)c1,i,i,i,i,i
N#C/C(=C\c1ccc2c(c1)OCCO2)C(=O)Nc1nccs1,52*,i,i,i,i
Cc1cccc(NC2=C(NCCO)C(=O)c3ccccc3C2=O)c1,i,i,i,i,-5.5*
COc1ccccc1C1c2ccc3ccccc3c2Oc2ncn(CCCO)c(=N)c21 (centres undefined),i,i,i,i,i
Cc1ccc2oc(=O)c3cc(C(=O)NCCCN4CCCCCC4)sc3c2c1,i,i,i,i,i
Cc1cc2[nH]c(=O)c3ccccc3n2n1,i,i,i,i,i
O=C1CC(c2ccc(Cl)c([N+](=O)[O-])c2)c2ccc3ccccc3c2N1 (centres undefined),i,i,i,i,-7.5*
CC1(C)C(=O)Nc2ccccc2N1C(=O)CN1C(=O)C(=O)N(C2CCCC2)C1=O,i,i,i,i,i
COc1ccc(CC(=O)OCn2nnc3ccccc3c2=O)cc1OC,i,i,i,i,i
CCCCc1nc2sc3c(SCCN(C)C)ncnc3c2c2c1CCC2,i,i,i,i,i
CCOC(=O)C1CCN(CC(=O)c2c(C)[nH]c3cc(C)ccc23)CC1,i,i,i,i,i
NC(=O)CCN(C1CCCCC1)S(=O)(=O)c1cccc2nsnc12,i,i,i,i,i
Cc1ccc(S(=O)(=O)NCCCOC(=O)Nc2ccncc2)cc1,i,i,i,i,i
O=C(N/N=C/c1ccncc1)c1ccc(NS(=O)(=O)c2cccs2)cc1,i,i,9.6*,i,i
COc1ccc(-n2c(C)cc(/C=C(\C#N)C(=O)NCc3ccco3)c2C)cc1,i,i,i,i,-4.9*
NC(N)=N/N=C/c1ccc(OS(=O)(=O)c2ccccc2)cc1,30*,i,i,-8.4*,i
COc1ccc(-c2nc(-c3cccs3)c(-c3cccs3)[nH]2)cc1OC,i,i,i,-8*,i
CCN(Cc1ccccc1)S(=O)(=O)c1ccc(C(=O)N(CCCN(C)C)c2nc3c(C)c(C)ccc3s2)cc1,i,i,i,i,-6.7*
COc1ccccc1Oc1ccc(S(=O)(=O)N2CCCCC2C)cc1 (centres undefined),i,i,i,i,i
NNc1ccc(Cc2ccc(Cl)cc2Cl)nn1,i,i,i,i,i
COC(=O)C1=C(C)N(Cc2ccco2)C(=O)/C1=C\c1ccc([N+](=O)[O-])cc1,28*,i,i,i,i
CCOC(=O)c1ccc2ncc(C(=O)OCC)c(Nc3ccc(N4CCOCC4)cc3)c2c1,i,i,i,-7.5*,i
SMILES,MrgX1 ag,RGS4 inh,MrgX1 allo act,RGS4 act,MrgX1 antagonist
O=C(CCCn1c(SCC(=O)c2ccc(O)c(O)c2)nc2ccccc2c1=O)NCC1CCCO1 (centres undefined),i,i,i,i,i
Cc1ccc(C(=O)N/N=C\c2sccc2C)cn1,i,i,i,i,-7.8*
Cn1c(Cc2cccc3ccccc23)nnc1SCc1ccc([N+](=O)[O-])cc1,i,i,i,i,-8.6*
CCN(CC)CCOC(=O)c1ccc(NC(=O)/C=C/c2cccs2)cc1,i,i,i,-7.1*,i
CCOC(=O)c1cc2c(ccn2C)n1CC(=O)N1CCN(c2ccccc2)CC1,i,i,i,i,i
COc1ccc(OC)c(-c2csc(N(Cc3ccco3)C(=O)c3cccs3)n2)c1,i,i,i,i,i
Cn1nc(-c2ccccc2)c(C#N)c1Sc1cccc(Cl)c1,i,i,i,-7.3*,i
CCCCN(CC)S(=O)(=O)c1ccc(C(=O)N(CCCN(C)C)c2nc3cc(C)cc(C)c3s2)cc1,i,i,i,-8.1*,i
CCC(C)(C)NC(=O)/C=C/c1cnc2ccccc2n1,i,i,i,i,-4.7*
CCC(C)NCCCCOc1cc(C)cc(C(C)C)c1 (centres undefined),i,i,i,-7.3*,i
COc1cc(/C=C2\C(=N)N3N=C(C)SC3=NC2=O)cc(Cl)c1OCCOc1ccc(NC(C)=O)cc1,i,i,7.6*,i,i
COc1ccc(Nc2nc(-c3ccccc3O)nc3ccccc23)cc1,i,i,i,-7*,i
COc1ccc(OC)c(C(=O)NC(CC(N)=O)c2ccc(N3CCN(c4ccccc4)CC3)c([N+](=O)[O-])c2)c1 (centres undefined),i,i,i,i,i
CC(C)N1CCC(N2CCN(Cc3ccc(-c4ccccc4Cl)o3)CC2CCO)CC1 (centres undefined),i,i,i,i,i
CC[N+](C)(CC)CCC(c1ccccc1)C1CCCCC1 (centres undefined),i,i,i,-8.7*,i
COc1ccc(/C(O)=C/C(=O)C(=O)NNC(=O)C(O)(c2ccccc2)c2ccccc2)cc1,i,i,i,i,-4.8*
COc1ccc(Cl)cc1NC(=S)N1CCN(c2ncccn2)CC1,i,i,i,i,i
CC(C)c1c(Cl)c(O)c(-c2ccccc2)c(=O)n1-c1ccc(F)cc1,i,i,i,i,-5.3*
C=CCN(C)CC/C=C1\c2ccccc2CSc2ccccc21,i,i,i,-11*,i
C=C1CC(C(=O)N/N=C/c2ccc(O)cc2)C1,i,i,i,i,-5.9*
O=C(CCN1C(=O)/C(=C/C=C/c2ccccc2)SC1=S)Nc1nc2ccccc2s1,i,i,i,i,i
O=C(CN1CCN(S(=O)(=O)c2ccc(F)cc2)CC1)NCc1cccs1,i,i,i,i,i
COc1ccc(CCNC(=O)c2ccc3nc(-c4ccco4)c(-c4ccco4)nc3c2)cc1OC,i,·,i,·,-4.6*
CCC/C(=N\NC(=O)c1ccco1)c1ccc(Cl)s1,i,i,i,i,i
CC(OC(=O)/C=C/c1ccc(Br)cc1)C(=O)N1CCOCC1 (centres undefined),i,i,i,i,-8*
COc1ccc(Nc2nc(-c3ccccc3F)nc3ccccc23)cc1OC,i,i,i,-7.2*,i
CCC1=NN2C(=N)/C(=C\c3cccn3-c3cccc(Cl)c3)C(=O)N=C2S1,i,i,11*,i,i
CCOC(=O)C1=NN(C(=O)c2ccc(OC)cc2)C(O)(c2ccc(Cl)cc2)C1 (centres undefined),48*,i,i,i,i

# Screens deposited in PubChem BioAssay by Johns Hopkins Ion Channel Center.
